Assay results: the EternaBench riboswitch data

Test system: MS2 coat protein
Assay: apparent Kd, MS2 coat protein; higher = weaker binding; RNA-MaP array; FMN 200 µM where present
Procedure, shortened: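 Two titrations, one without ligand and one with constant ligand, were run with SNAP-549-labelled MS2 coat protein from 0.7 or 1.5 nM, doubling to 3 µM. The targets were designs transcribed by stalled E. coli RNA polymerase on Illumina sequencing-chip clusters, in 100 mM Tris-HCl pH 7.5, 80 mM KCl, 4 mM MgCl2, BSA, DTT, yeast tRNA and Tween-20. The apparent Kd is the median of filtered per-cluster binding-curve fits, with green signal normalised to red-channel RNA signal and control-cluster median Fmax.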

[1] = designed as: OFF switch for flavin mononucleotide, no ligand
[2] = ligand present: flavin mononucleotide, designed as: OFF switch for flavin mononucleotide
[3] = designed as: ON switch for flavin mononucleotide, no ligand
[4] = ligand present: flavin mononucleotide, designed as: ON switch for flavin mononucleotide

| Sequence | apparent Kd [1] [nM] | apparent Kd [2] [nM] | apparent Kd [3] [nM] | apparent Kd [4] [nM] |
| --- | --- | --- | --- | --- |
| CGAUAUGAUAGAGGAUAUGUAAUACAUGAGGAUCACCCAUGUUACAUGGGAAUUAUAAAUAAUUAACAGAAGGCUAUUCUAUCG | 63.8 | 177 |  |  |
| CGAUAUUAUGCAGGAUAUCUCCCUUGAAUGAGGAGAGAAGGGCAUAGGGAGACAUAAGCCUUAUUACAUGAGGAUCACCCAUGU | 9.67 | 8.35 |  |  |
| CGAUAUUAUGCAGGAUAUCUUCCUUGAAUGAGGAGAGAAGGGCAUAGGGAGACAUAAGCCUUAUUACAUGAGGAUCACCCAUGU | 10.7 | 8.83 |  |  |
| CGAUGACAAAGUCAUCGAAUACGAACAUGAGGAUCACCCAUGUAGGAUAUGCUACUCAAAGAGUAGCAGAAGGACAUGUGUCUU | 31.4 | 154 |  |  |
| CGAUGACACAGUCAUCCAAUACGAACAUGAGGAUCACCCAUGUAGGAUAUGGUACUCACAGAGUAGCAGAAGGACAUGUGCCUU | 72.8 | 158 |  |  |
| CGAUGAGGUGUGAGGAUAUCGUGUUCGAAAGAACGUGAGAAGGCACAUGAGGAUCACCCAUGUCAACCUUGUCG | 17.3 | 15.6 |  |  |
| CGAUGGCAUGUAGGAUAUCGAGCUCAAAGAGCUCGAGAAGGACAUGAGGAUCACCCAUGUCGUCACAGACAGUGACGGCUAUCG | 24.4 | 133 |  |  |
| CGAUGGCAUGUAGGAUAUCGAGCUCAAAGAGCUCGAGAAGGACAUGAGGAUCACCCAUGUGCACACAGACAGUGUGCGCUAUCG | 37 | 181 |  |  |
| CGAUGGUAGACAGGAUAUCGACCGGGAUACUAUGAAGACUAUAAACACAUGAGGAUCACCCAUGUCGAGAAGGGUCUCACAGCG | 37.1 | 60.9 |  |  |
| CGCAACAUACAGAAGGAGUAAAUUAGAAGUGUACUAGGAUAUGUUUACAUGAGGAUCACCCAUGUCGAUUGGGUUUUAGUUGCG | 489 | 251 |  |  |
| CGCAACUCAGAUCUUUUGAACAUGAGGAUCACCCAUGUAUUGAGAAGGAGGAAGAAGAGAGAUUCCUAGGAUAUCAGAGUUGCG | 5.95 | 5.81 |  |  |
| CGCAACUCUGCACAGGUCAACAUGAGGAUCACCCAUGUAUUGAGAAGGAGGAAGAAGAGAGAUUCCUAGGAUAUCAGAGUUGCG | 6.45 | 6.74 |  |  |
| CGCAAGUAUACAUGAGGAUCACCCAUGUCAGAAAGGGUAAUCAGAAGGUACAAUUAGAGAUAGAGUAAGGAUAUGAAAUUUGCG |  |  | 750 | 274 |
| CGCAAGUAUACAUGAGGAUCACCCAUGUCAGAAAGGGUAAUCAGAAGGUACUAUUAGAGAUAGAGUAAGGAUAUGAAAUUUGUG |  |  | 399 | 110 |
| CGCACUGAUAGAGGAUAUGUUGUACAUGAGGAUCACCCAUGUGUUUUUGUAUCAAUAUUUGUGAAACAGAAGGCUAUUAGUGCG | 7.58 | 5.65 |  |  |
| CGCAUGCGUAGUAUUAGUUGUUGACAGGAUAUGACAUGAGGAUCACCCAUGUGUAUUAAGAAGUGUCAGAAGGGUCUCGUUGCG | 6.53 | 9.73 |  |  |
| CGCCGCACCAGCCGGCGGCAGGGUCAGGAUAUACAUGAGGAUCACCCAUGUGAACGGUGCCCAAUGUAGAAGGGACGAAGAGAC | 20.5 | 32.6 |  |  |
| CGCCUGCGUAGAAUUAGCAGCUGACAGGAUAUGACAUGAGGAUCACCCAUGUGAAUUAAGAAGAGUCAGAAGGGUCACGACGCG | 9.4 | 10.8 |  |  |
| CGCGUAUGAGGAUAUGCAUAAAAGGGUGCACUGAGUCUGAGACAUGAGGAUCACCCAUGUAGAAGGCGUGCGCU | 12.9 | 16 |  |  |
| CGCUAAUAGAACGAUUUGUGAAGACAUGAGGAUCACCCAUGUAGAAGGACAACGGAAUAAACGUUGUAGGAUAUACACUUAGCG | 18.1 | 24.4 |  |  |
| CGCUACAGCCAGAAGGACAUGAGGAUCACCCAUGUAGGAUAUGGGAGACACAGUCCCGUGUAGAGAAACUACGCUACUGUAGCG |  |  | 679 | 464 |

| Sequence | apparent Kd [1] [nM] | apparent Kd [2] [nM] | apparent Kd [3] [nM] | apparent Kd [4] [nM] |
| --- | --- | --- | --- | --- |
| CGCUACUACCAGAAGGACAUGAGGAUCACCCAUGUAGGAUAUGGGUUACACGUUCCUGUGUUUUGUUACUACGCUACGUAUGCG |  |  | 621 | 29 |
| CGCUCAAUUACUUUGAAUAGAAUCAGAAGGCGUUACAUGAGGAUCACCCAUGUUAUGACGUGUAACGAGGAUAUGAAUUGAGCG | 7.18 | 30.5 |  |  |
| CGCUCAAUUACUUUGAAUAGAAUCAGAAGGCGUUACAUGAGGAUCACCCAUGUUAUGAUGUGUAACGAGGAUAUGAAUUGAGCG | 38.2 | 208 |  |  |
| CGCUCUAUAUAUUUGGCAAGAAUCAGAAGGCGUUACAUGAGGAUCACCCAUGUUUUGAAUAGUAACGAGGAUAUGAUAUGAGCG | 21.6 | 25 |  |  |
| CGCUGUCACGCAGGAUAUGCAUUGGAUUACAAUGCAGAAGGGCGAUCACAUGAGGAUCACCCAUGUGUAGACAGUGAAUAAGAG |  |  | 611 | 49.6 |
| CGCUGUCAUGCAGGAUAUGCAUUGGAUUACAAUGCAGAAGGGCGAUUACAUGAGGAUCACCCAUGUGUAGACAGUGAAGAAGAG |  |  | 415 | 34.4 |
| CGCUGUCAUGCAGGAUAUGCAUUGGAUUGCAAUGCAGAAGGGCGAUUACAUGAGGAUCACCCAUGUGUAGACAGUGAAGAAGAG |  |  | 160 | 12.6 |
| CGGAAUUGUACAGGAUAUGAGGGUGCCUGAGCCUCAGAAGGGUAGACCGACAUGAGGAUCACCCAUGUAUGUGGAUAACGUCCG |  |  | 75.5 | 336 |
| CGGCACGCAGGAUAUGCCUUUGAGUACAUGAGGAUCACCCAUGUCUUCACCCUCAUUAGGGCAGAAGGGCGAUAUC | 24.4 | 32.2 |  |  |
| CGGCAUGUCUGAGGAUAUCUGCACGUUUAGUGCAGAGAAGGCAGAACAUGAGGAUCACCCAUGUAGAUCAUUAACCGAUUAAUU | 228 | 337 |  |  |
| CGGCGGAAAGGAUAUGCAGAAAUAUCAAAAUGUGGGCCACGACAUGAGGAUCACCCAUGUAGAAGGUUCAGCCG | 15.5 | 12.7 |  |  |
| CGGCGUAGCGUAAGGAUAUCGCGCGGUGUAAUUGUUGAGAAGGUACAUGAGGAUCACCCAUGUGGUCAGCCGGC | 40 | 40 |  |  |
| CGGGAGUCAGGAUAUACGGUCAUGUCGCCAGAUGUCAUGGUACAUGAGGAUCACCCAUGUAGAAGGGAGGAGAU | 75.7 | 136 |  |  |
| CGGGUCUGAGGAUAUCCAUCUUCAUACAUGAGGAUCACCCAUGUUUACCUUUGGGUUUUUGGAGAAGGCAGUUUUC | 43.5 | 74.6 |  |  |
| CGGUACUUAGGAUAUACAUGAGGAUCACCCAUGUAGAAAUGGUGGGUGCCGUCCUGUGGUAGAAGGAAGAAUCG | 28.5 | 50.2 |  |  |
| CGGUCGAUAUCAGGAUAUCGUUUAAUUACAUGAGGAUCACCCAUGUUGACAUGGAAUAUAACAUGCGAGAAGGGAUUACGAUCG |  |  | 13.9 | 9.85 |
| CGGUCGAUGUAAGGAUAUCGACUGGAAUACAGUCGAGAAGGUACAUGAGGAUCACCCAUGUAAACCUAUAAUAAAUAACGACCG | 11.7 | 14.4 |  |  |
| CGGUGACGUGUAGGAUAUGGAGGUGGGUUUUGGCCAGAAGGACAUGAGGAUCACCCAUGUGGUAGAGGGUUGGCGGCGGCCCGU | 15 | 14.7 |  |  |
| CGUAGGAUCCAGAAGGCAUGAACAUGAGGAUCACCCAUGUGAAAACACAUGAGGAUAUGGAUCCUACGAAAAGUGCGAAAGCAC |  |  | 5.4 | 4.66 |
| CGUAGGAUGCAGAAGGCAUGAACAUGAGGAUCACCCAUGUGAAAACACAUGAGGAUAUGCAUCCUACGAAAAGUGCGAAAGCAC |  |  | 5.89 | 4.69 |
